Results: ChEMBL document CHEMBL1268852, “Quercetin prevents unloading-derived disused muscle atrophy by attenuating the induction of ubiquitin ligases in tail-suspension mice” (J Nat Prod, 2010)
Calls of active or inactive are those of the source. The calls are words filed in the database; no cut-off is given here.

Tests used:
Format in all cases: functional, organism-based
Mus musculus [1] = experiment: […] of lipid peroxidation in gastrocnemius muscle of C57BL/6 mouse tail suspension model assessed as decrease of thiobarbituric acid-reactive substance level at 2.5 pmol administered in gastrocnemius muscle qd for 10 days by RT-PCR analysis
How it was run: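 Male C57BL/6 mice, 7 weeks old. Compound in 0.9% saline with 0.1% propylene glycol, 2.5 pmol/leg (50 µL) injected into one gastrocnemius and vehicle into the other, given every 24 h. Tail suspension began 24 h after the first dose and lasted 10 days; ground mice served as controls. Muscle taken 6 h after the day-10 dose. TBARS measured by fluorescence ([…]) against a tetraethoxypropane standard; n=4, two-way ANOVA.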

Mus musculus [2] = experiment: Reduction of gastrocnemius muscle weight loss in C57BL/6 mouse tail suspension model at 2.5 pmol administered in gastrocnemius muscle qd for 10 days relative to whole body weight
Mus musculus [3] = experiment: Reduction of MuRF-1 mRNA expression in gastrocnemius muscle of C57BL/6 mouse tail suspension model at 2.5 pmol administered in gastrocnemius muscle qd for 10 days by RT-PCR analysis
How it was run: (§1)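 Male C57BL/6 mice, 7 weeks old, injected intramuscularly in one gastrocnemius with 2.5 pmol/leg in saline/0.1% propylene glycol every 24 h; vehicle went into the contralateral leg. Tail suspension lasted 10 days and ground mice served as controls. Gastrocnemius taken 6 h after the last dose. mRNA measured by real-time PCR and given as % of the vehicle-ground level; mean ± SE, n=4.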

Mus musculus [4] = experiment: Reduction of atrogin-1 mRNA expression in gastrocnemius muscle of C57BL/6 mouse tail suspension model at 2.5 pmol administered in gastrocnemius muscle qd for 10 days by RT-PCR analysis; how it was run: as §1

Row | SMILES | Activity (Mus musculus [1]) | Activity (Mus musculus [2]) | Activity (Mus musculus [3]) | Activity (Mus musculus [4])
1 | CC(=O)N[C@@H](CS)C(=O)O | Active | Active |  | 
2 | O=c1cc(-c2ccccc2)oc2ccccc12 | inactive |  | inactive | inactive
3 | O=c1c(O)c(-c2ccc(O)c(O)c2)oc2cc(O)cc(O)c12 | Active | Active | Active | Active
